Calls of active or inactive are those of the source. No cut-off for these calls is given here.
Legend:
HL-60 [1] = experiment: Induction of reactive oxygen species in human HL60 cells at 0.125 uM measured after 48 hrs by H2DCFDA dye-based flow cytometric analysis (reference value: 0.4%); type: functional
MOLT-4 [2] = experiment: Cytotoxicity against human MOLT4 cells assessed as growth inhibition at 10 uM after 48 hrs by MTT assay; type: functional; settings: MOLT-4, 48 h, read-out: GI
Histone deacetylase 4 = Histone deacetylase 4 (Homo sapiens, UniProt P56524); experiment: Inhibition of HDAC 4 in human HeLa nuclear extract using fluorogenic HDAC class 2A substrate measured after 60 mins by fluorometric analysis
Chain of Histone deacetylase 4 (P56524 whole entry): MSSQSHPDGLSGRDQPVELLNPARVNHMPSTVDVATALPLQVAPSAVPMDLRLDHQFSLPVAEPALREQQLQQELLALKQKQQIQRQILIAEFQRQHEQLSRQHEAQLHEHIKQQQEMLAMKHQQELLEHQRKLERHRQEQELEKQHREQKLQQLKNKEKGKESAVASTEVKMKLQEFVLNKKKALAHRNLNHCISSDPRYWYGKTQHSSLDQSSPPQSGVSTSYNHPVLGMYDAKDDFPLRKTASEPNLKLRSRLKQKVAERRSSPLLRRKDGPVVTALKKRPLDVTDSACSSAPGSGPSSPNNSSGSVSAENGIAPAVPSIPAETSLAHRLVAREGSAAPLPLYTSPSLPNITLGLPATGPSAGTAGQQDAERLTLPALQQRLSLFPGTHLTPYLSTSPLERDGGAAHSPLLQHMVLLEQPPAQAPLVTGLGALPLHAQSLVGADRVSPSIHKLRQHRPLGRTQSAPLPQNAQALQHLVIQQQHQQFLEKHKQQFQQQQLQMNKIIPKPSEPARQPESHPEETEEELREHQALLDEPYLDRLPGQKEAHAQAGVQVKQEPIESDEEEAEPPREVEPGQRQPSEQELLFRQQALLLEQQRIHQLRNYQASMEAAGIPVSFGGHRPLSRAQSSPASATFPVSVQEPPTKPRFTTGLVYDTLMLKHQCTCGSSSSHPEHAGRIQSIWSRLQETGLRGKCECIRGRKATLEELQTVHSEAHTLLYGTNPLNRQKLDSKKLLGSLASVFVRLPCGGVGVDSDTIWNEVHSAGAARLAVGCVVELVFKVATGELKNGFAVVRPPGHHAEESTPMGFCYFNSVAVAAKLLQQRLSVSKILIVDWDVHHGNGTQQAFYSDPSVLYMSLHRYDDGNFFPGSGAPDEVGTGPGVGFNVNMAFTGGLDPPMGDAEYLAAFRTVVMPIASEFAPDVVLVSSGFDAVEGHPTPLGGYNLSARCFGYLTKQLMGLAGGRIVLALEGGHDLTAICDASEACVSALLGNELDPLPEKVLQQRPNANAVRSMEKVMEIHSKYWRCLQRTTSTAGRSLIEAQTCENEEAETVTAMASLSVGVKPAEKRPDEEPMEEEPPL

MOLT-4 [3] = experiment: Induction of mitochondrial membrane potential loss in human MOLT4 cells at 10 uM measured after 48 hrs by Rh123 dye-based flow cytometric analysis (reference value: 90.4%); type: functional
Procedure, shortened: (§1)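 Cells seeded in 6-well plates 2-4 h, then 48 h with compound; Rh-123 1 µM added for the final half hour; cells centrifuged, washed twice in PBS, resuspended in PBS, and Ψm loss quantified by flow cytometry as percentage of cells.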

MOLT-4 [4] = experiment: Induction of autophagy in human MOLT4 cells assessed as intracellular LC-3B distribution at 10 uM after 48 hrs by DAPI dye-based immunofluorescent microscopic analysis; type: functional, cell-based
Procedure, shortened: (§2)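 After 48 h treatment (SAHA 1.0 µM control), cells put on poly-lysine coverslips, fixed 15 min in 4% paraformaldehyde, permeabilised with 0.1% Triton X-100, blocked in 10% BSA; anti-LC-3B 1:100 for 1 h, Alexa Fluor 488 secondary 1:500 for 1 h, DAPI 1 µg/ml counterstain; imaged with 60X oil objective.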

HL-60 [5] = experiment: Induction of mitochondrial membrane potential loss in human HL60 cells assessed as intact mitochondrial membrane potential at 1 uM measured after 48 hrs by Rh123 dye-based flow cytometric analysis (reference value: 91.3%); type: functional; procedure, shortened: as §1
P388 = experiment: Antitumor activity against mouse P388 cells implanted in CDF1 mouse assessed as increase in median survival time at 50 mg/kg, ip administered for 9 consecutive days; type: functional
Procedure, shortened: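 P388 leukemia cells were harvested from 6–7-day-old ascites grown in the peritoneum of female DBA/2 mice. Female CDF1 mice (18–23 g) received 5×10^5 cells i.p. on day 0. Next day they were randomized into groups of 7 and dosed i.p. daily for 9 consecutive days; controls got 0.2 ml normal saline. Mortality was followed to day 18, with median survival time and %T/C calculated.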

HL-60 [6] = experiment: Induction of reactive oxygen species in human HL60 cells at 1 uM measured after 48 hrs by H2DCFDA dye-based flow cytometric analysis (reference value: 0.4%); type: functional
MOLT-4 [7] = experiment: Induction of mitochondrial membrane potential loss in human MOLT4 cells assessed as intact mitochondrial membrane potential at 0.125 uM measured after 48 hrs by Rh123 dye-based flow cytometric analysis (reference value: 90.4%); type: functional; procedure, shortened: as §1
PC-3 [8] = experiment: Cytotoxicity against human PC3 cells assessed as growth inhibition after 48 hrs by MTT assay; type: functional, cell-based; settings: PC-3, 48 h
HL-60 [9] = experiment: Induction of mitochondrial membrane potential loss in human HL60 cells at 5 uM measured after 48 hrs by Rh123 dye-based flow cytometric analysis (reference value: 5.6%); type: functional; procedure, shortened: as §1
Caco-2 = experiment: Cytotoxicity against human Caco2 cells assessed as growth inhibition at 10 uM after 48 hrs by MTT assay; type: functional; settings: Caco-2, 48 h, read-out: GI
Procedure, shortened: (§3)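 MTT assay, 48 h exposure; adherent lines seeded 12 h and suspension lines 4 h before compound. Media: RPMI-1640/10% FCS (THP-1, HL-60, Colo-205, Caco-2, A549), DMEM/10% FCS (A549, MIAPaCa-2, MCF-7). MTT 4 h, formazan dissolved in DMSO, absorbance 570 nm. Mean ± S.D of three experiments in triplicate; SAHA 5 µM reference.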

THP-1 = experiment: Antimigratory activity in human THP1 cells at 0.125 uM after 48 hrs by wound healing assay; type: functional, cell-based
Procedure, shortened: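 THP-1 cells seeded at high density, attached overnight; monolayer scratched with a pipette tip, debris removed by PBS washes, then test compound added after wounding. Incubated 48 h under standard culture conditions (37°C, 5% CO2); wound images taken at various intervals from time zero.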

PC-3 [10] = experiment: Cytotoxicity against human PC3 cells assessed as growth inhibition at 10 uM after 48 hrs by MTT assay; type: functional; settings: PC-3, 48 h, read-out: GI
COLO 205 [11] = experiment: Cytotoxicity against human COLO205 cells assessed as growth inhibition at 10 uM after 48 hrs by MTT assay; type: functional; settings: COLO 205, 48 h, read-out: GI; procedure, shortened: as §3
MCF7 = experiment: Cytotoxicity against human MCF7 cells assessed as growth inhibition at 10 uM after 48 hrs by MTT assay; type: functional; settings: MCF7, 48 h, read-out: GI; procedure, shortened: as §3
Histone deacetylase 2 = Histone deacetylase 2 (Homo sapiens, UniProt Q92769); experiment: Inhibition of HDAC 2 in human HeLa nuclear extract using HDAC substrate-3 measured after 60 mins by fluorometric analysis
Chain of Histone deacetylase 2 (Q92769 whole entry): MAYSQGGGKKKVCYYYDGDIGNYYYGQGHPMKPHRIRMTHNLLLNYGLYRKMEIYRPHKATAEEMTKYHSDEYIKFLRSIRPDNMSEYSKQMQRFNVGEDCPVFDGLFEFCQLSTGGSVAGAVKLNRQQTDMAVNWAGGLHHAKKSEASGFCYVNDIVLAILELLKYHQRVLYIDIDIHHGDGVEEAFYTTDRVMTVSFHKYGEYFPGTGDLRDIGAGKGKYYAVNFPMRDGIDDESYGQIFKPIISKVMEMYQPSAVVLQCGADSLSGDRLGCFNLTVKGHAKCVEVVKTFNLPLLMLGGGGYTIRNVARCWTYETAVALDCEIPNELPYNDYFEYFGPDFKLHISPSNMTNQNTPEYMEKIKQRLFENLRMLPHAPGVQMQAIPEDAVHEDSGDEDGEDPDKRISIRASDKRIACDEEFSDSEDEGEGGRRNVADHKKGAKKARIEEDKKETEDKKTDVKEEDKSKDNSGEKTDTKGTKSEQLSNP

MOLT-4 [12] = experiment: Induction of mitochondrial membrane potential loss in human MOLT4 cells assessed as intact mitochondrial membrane potential at 5 uM measured after 48 hrs by Rh123 dye-based flow cytometric analysis (reference value: 90.4%); type: functional; procedure, shortened: as §1
MOLT-4 [13] = experiment: Induction of reactive oxygen species in human MOLT4 cells at 0.125 uM measured after 48 hrs by H2DCFDA dye-based flow cytometric analysis (reference value: 1.1%); type: functional
A549 = experiment: Cytotoxicity against human A549 cells assessed as growth inhibition after 48 hrs by MTT assay; type: functional, cell-based; settings: A549, 48 h
MOLT-4 [14] = experiment: Induction of mitochondrial membrane potential loss in human MOLT4 cells at 1 uM measured after 48 hrs by Rh123 dye-based flow cytometric analysis (reference value: 9.6%); type: functional; procedure, shortened: as §1
HL-60 [15] = experiment: Induction of mitochondrial membrane potential loss in human HL60 cells at 1 uM measured after 48 hrs by Rh123 dye-based flow cytometric analysis (reference value: 5.6%); type: functional; procedure, shortened: as §1
HL-60 [16] = experiment: Induction of autophagy in human HL60 cells assessed as acidic vacuole formation in cytoplasm at 10 uM after 48 hrs by acridine orange dye-based fluorescent microscopic analysis; type: functional, cell-based
Procedure, shortened: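 Cells treated 48 h with a range of compound concentrations, SAHA 1.0 µM as positive control; acridine orange 1 µg/ml added 15 min before end at 37°C; cells washed in PBS and acidic vacuoles viewed by fluorescence microscopy.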

COLO 205 [17] = experiment: Cytotoxicity against human COLO205 cells assessed as growth inhibition after 48 hrs by MTT assay; type: functional, cell-based; settings: COLO 205, 48 h
Histone deacetylase 1 = Histone deacetylase 1 (Homo sapiens, UniProt Q13547); experiment: Inhibition of HDAC 1 in human HeLa nuclear extract using HDAC substrate-3 measured after 60 mins by fluorometric analysis
Chain of Histone deacetylase 1 (Q13547 whole entry): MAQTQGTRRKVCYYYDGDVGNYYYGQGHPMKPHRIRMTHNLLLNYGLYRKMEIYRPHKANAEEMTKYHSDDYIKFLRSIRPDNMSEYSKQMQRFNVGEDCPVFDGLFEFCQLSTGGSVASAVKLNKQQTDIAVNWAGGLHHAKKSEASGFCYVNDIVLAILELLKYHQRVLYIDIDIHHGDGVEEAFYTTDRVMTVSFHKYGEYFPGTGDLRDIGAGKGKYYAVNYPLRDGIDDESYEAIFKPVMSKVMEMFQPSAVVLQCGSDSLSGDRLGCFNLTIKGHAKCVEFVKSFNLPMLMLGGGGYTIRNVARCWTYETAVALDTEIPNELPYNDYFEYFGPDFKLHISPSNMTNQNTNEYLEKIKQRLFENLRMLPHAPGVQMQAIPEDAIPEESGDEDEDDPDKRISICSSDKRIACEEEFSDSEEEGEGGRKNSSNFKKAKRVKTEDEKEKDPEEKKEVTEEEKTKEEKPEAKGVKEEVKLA

HL-60 [18] = experiment: Induction of mitochondrial membrane potential loss in human HL60 cells at 0.125 uM measured after 48 hrs by Rh123 dye-based flow cytometric analysis (reference value: 5.6%); type: functional; procedure, shortened: as §1
MOLT-4 [19] = experiment: Induction of mitochondrial membrane potential loss in human MOLT4 cells assessed as intact mitochondrial membrane potential at 1 uM measured after 48 hrs by Rh123 dye-based flow cytometric analysis (reference value: 90.4%); type: functional; procedure, shortened: as §1
HL-60 [20] = experiment: Induction of autophagy in human HL60 cells assessed as intracellular LC-3B distribution at 10 uM after 48 hrs by DAPI dye-based immunofluorescent microscopic analysis; type: functional, cell-based; procedure, shortened: as §2

O=C(CCCCCCC(=O)Nc1ccccc1CN1CC[C@H](O)C1)NO
Activity (HL-60 [1]): 1%
inhibition of growth at 10 µM (MOLT-4 [2]): 91%
IC50 (Histone deacetylase 4): 7.12 µM
Activity (MOLT-4 [3]): 32.5%
Activity (MOLT-4 [4]): Active
Activity (HL-60 [5]): 90.4%
T/C (P388): 92.47%
Activity (HL-60 [6]): 0.6%
Activity (MOLT-4 [7]): 97.6%
IC50 (PC-3 [8]): 19 µM
Activity (HL-60 [9]): 12.1%
inhibition of growth at 10 µM (Caco-2): 58%
Activity (THP-1): Active
inhibition of growth at 10 µM (PC-3 [10]): 29%
inhibition of growth at 10 µM (COLO 205 [11]): 92%
inhibition of growth at 10 µM (MCF7): 93%
IC50 (Histone deacetylase 2): 0.268 µM
Activity (MOLT-4 [12]): 42.5%
Activity (MOLT-4 [13]): 1.3%
IC50 (A549): 7 µM
Activity (MOLT-4 [14]): 4.9%
Activity (HL-60 [15]): 6.2%
Activity (HL-60 [16]): Active
IC50 (COLO 205 [17]): 0.6 µM
IC50 (Histone deacetylase 1): 0.415 µM
Activity (HL-60 [18]): 7.5%
Activity (MOLT-4 [19]): 95.1%
Activity (HL-60 [20]): Active

Reference: ChEMBL document CHEMBL4049428, “Exploring Derivatives of Quinazoline Alkaloid l-Vasicine as Cap Groups in the Design and Biological Mechanistic Evaluation of Novel Antitumor Histone Deacetylase Inhibitors” (J Med Chem, 2017)
